Laboratory results taken from ChEMBL document CHEMBL1177652 (Bioorg Med Chem, 2010).

Columns and labels:
Acetylcholinesterase = Acetylcholinesterase (Homo sapiens, UniProt P22303); experiment: Inhibition of human whole RBC AChE pretreated for 30 mins by Ellman technique
Cholinesterase = Cholinesterase (Homo sapiens, UniProt P06276); experiment: Inhibition of human plasma BChE pretreated for 30 mins by Ellman technique; assay type: cell-free
Rattus norvegicus [1] = experiment: Ex vivo inhibition of cholinesterase in Fischer-344 rat plasma at 10 mg/kg, ip after 60 mins by spectrophotometric analysis; assay type: functional; conditions: Fischer-344, Plasma, 1 h, route intraperitoneal
How it was run: (§1)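 Anesthetized rats given 10 mg/kg i.p.; predrug blood for resting activity, then samples 5 min to 24 hr, centrifuged, plasma frozen at −80° C. Thawed plasma (10 ul) in 0.1 M sodium phosphate pH 7.4 ± iso-OMPA, then DTNB plus S-butyrylthiocholine; 412 nm read 20 min later, r.t., duplicates. Iso-OMPA-sensitive difference expressed as percent of predrug level.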

Rattus norvegicus [2] = experiment: Toxicity in Fischer-344 rat assessed as lacrimation and salivation at 10 mg/kg, ip; assay type: organism-based; design: dose 10 mg/kg, route intraperitoneal; conditions: in vivo
Rattus norvegicus [3] = experiment: Ex vivo inhibition of cholinesterase in Fischer-344 rat plasma at 10 mg/kg, ip after 24 hrs by spectrophotometric analysis; assay type: functional; conditions: Fischer-344, Plasma, route intraperitoneal; how it was run: as §1
Rattus norvegicus [4] = experiment: Toxicity in Fischer-344 rat assessed as tremor at 10 mg/kg, ip; assay type: organism-based; design: dose 10 mg/kg, route intraperitoneal; conditions: in vivo

Cholinesterase, sequence (P06276 whole entry): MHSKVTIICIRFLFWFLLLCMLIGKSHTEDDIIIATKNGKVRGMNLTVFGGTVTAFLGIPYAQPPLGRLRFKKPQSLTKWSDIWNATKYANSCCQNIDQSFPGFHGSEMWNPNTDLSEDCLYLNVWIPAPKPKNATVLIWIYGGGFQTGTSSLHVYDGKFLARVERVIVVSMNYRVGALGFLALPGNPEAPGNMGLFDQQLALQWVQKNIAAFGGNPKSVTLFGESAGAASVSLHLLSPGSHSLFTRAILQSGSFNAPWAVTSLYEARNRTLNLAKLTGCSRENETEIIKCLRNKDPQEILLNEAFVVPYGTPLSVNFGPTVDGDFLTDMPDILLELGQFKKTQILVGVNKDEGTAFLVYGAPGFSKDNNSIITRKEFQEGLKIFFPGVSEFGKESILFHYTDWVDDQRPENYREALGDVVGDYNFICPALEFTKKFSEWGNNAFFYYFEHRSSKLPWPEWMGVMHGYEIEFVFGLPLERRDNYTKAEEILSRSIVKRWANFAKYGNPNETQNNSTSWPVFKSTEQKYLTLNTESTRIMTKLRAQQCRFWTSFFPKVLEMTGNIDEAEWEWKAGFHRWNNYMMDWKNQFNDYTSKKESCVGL
Acetylcholinesterase, sequence (P22303 whole entry): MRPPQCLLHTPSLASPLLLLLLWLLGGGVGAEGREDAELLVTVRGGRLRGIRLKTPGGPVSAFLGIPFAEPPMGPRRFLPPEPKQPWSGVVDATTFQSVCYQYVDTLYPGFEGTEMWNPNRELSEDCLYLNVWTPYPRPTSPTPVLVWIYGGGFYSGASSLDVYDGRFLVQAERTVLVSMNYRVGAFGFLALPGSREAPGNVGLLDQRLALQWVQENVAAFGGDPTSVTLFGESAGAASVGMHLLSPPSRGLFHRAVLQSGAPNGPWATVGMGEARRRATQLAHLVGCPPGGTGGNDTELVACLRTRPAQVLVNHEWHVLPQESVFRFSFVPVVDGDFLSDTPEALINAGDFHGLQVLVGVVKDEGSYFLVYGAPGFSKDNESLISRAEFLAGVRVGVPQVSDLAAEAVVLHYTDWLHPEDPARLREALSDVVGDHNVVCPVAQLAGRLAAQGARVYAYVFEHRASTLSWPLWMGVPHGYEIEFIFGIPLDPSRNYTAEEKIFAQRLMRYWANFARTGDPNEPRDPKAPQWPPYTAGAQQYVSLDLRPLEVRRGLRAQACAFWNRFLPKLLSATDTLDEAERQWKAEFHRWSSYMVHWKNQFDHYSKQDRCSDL

CC(C)c1ccc(NC(=O)Oc2ccc3c(c2)[C@]2(C)CC[N+](C)(CCc4ccccc4)C2N3C)cc1 (some centres not stated)
IC50 (Acetylcholinesterase): 300 nM

C[N+](C)(C)c1cccc(OC(=O)Nc2ccccc2)c1
IC50 (Cholinesterase): 18000 nM
IC50 (Acetylcholinesterase): 1870 nM

CNC(=O)Oc1ccc2c(c1)[C@]1(C)CC[N+](C)(C)C1N2C (some centres not stated)
IC50 (Acetylcholinesterase): 26.1 nM

C[n+]1cccc(OC(=O)Nc2ccccc2)c1
IC50 (Acetylcholinesterase): > 30000 nM

O=C(Nc1ccccc1)Oc1cccnc1
IC50 (Cholinesterase): > 30000 nM
IC50 (Acetylcholinesterase): > 30000 nM

CC(C)c1ccc(NC(=O)Oc2ccc3c(c2)[C@]2(C)CC[N+](C)(C)C2N3C)cc1.[Br-] (some centres not stated)
inhibition in vivo at 10 mg/kg (Rattus norvegicus [1]): 66%
Activity (Rattus norvegicus [2]): Non-toxic
IC50 (Acetylcholinesterase): 145 nM
inhibition in vivo at 10 mg/kg (Rattus norvegicus [3]): 33%
Activity (Rattus norvegicus [4]): Non-toxic

Cc1ccccc1NC(=O)Oc1ccc2c(c1)[C@]1(C)CC[N+](C)(C)C1N2C (some centres not stated)
IC50 (Acetylcholinesterase): 14.6 nM

CN(C)c1cccc(OC(=O)Nc2ccccc2)c1
IC50 (Cholinesterase): 18000 nM
IC50 (Acetylcholinesterase): 2500 nM

CN(C)C(=O)Oc1cccc([N+](C)(C)C)c1 [NEOSTIGMINE METHYLSULFATE]
IC50 (Cholinesterase): 60 nM

CN1c2ccc(OC(=O)Nc3ccccc3)cc2[C@]2(C)CC[N+](C)(C)C12 (some centres not stated)
IC50 (Acetylcholinesterase): 25.4 nM
